We go through seven compounds from ChEMBL document CHEMBL1148329, “Synthesis and structure-activity studies on N-[5-(1H-imidazol-4-yl)-5,6,7,8-tetrahydro-1-naphthalenyl]methanesulfonamide, an imidazole-containing alpha(1A)-adrenoceptor agonist” (J Med Chem, 2004).

Experiment [1] addresses T1, Alpha-1D adrenergic receptor (Rattus norvegicus, UniProt P23944).
T1 sequence (P23944 whole entry): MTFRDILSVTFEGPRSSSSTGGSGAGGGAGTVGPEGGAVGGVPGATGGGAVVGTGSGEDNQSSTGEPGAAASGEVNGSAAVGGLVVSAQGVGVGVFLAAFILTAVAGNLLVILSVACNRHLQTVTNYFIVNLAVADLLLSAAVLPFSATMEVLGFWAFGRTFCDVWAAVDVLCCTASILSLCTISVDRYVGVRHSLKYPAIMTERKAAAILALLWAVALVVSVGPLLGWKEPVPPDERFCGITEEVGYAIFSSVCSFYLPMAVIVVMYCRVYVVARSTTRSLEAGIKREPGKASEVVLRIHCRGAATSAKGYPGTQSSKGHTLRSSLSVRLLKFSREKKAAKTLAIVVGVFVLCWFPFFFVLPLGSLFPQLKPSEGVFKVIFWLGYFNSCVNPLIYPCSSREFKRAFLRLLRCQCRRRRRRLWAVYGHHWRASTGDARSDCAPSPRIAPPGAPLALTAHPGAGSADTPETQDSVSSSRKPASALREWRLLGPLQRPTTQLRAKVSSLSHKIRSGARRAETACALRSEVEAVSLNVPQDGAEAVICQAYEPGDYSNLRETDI
Nature of the experiment: In vitro binding affinity towards alpha-1D adrenergic receptor of rat clone in radioligand binding assay. In short, it runs like this: (§1)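 Radioligand binding at α1 subtypes: α1A from rat submaxillary gland, α1B hamster clone, α1D rat clone. Run essentially per an earlier method.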

Experiment [2] deals with T2, Alpha-1B adrenergic receptor (Mesocricetus auratus, UniProt P18841).
T2 sequence (P18841 whole entry): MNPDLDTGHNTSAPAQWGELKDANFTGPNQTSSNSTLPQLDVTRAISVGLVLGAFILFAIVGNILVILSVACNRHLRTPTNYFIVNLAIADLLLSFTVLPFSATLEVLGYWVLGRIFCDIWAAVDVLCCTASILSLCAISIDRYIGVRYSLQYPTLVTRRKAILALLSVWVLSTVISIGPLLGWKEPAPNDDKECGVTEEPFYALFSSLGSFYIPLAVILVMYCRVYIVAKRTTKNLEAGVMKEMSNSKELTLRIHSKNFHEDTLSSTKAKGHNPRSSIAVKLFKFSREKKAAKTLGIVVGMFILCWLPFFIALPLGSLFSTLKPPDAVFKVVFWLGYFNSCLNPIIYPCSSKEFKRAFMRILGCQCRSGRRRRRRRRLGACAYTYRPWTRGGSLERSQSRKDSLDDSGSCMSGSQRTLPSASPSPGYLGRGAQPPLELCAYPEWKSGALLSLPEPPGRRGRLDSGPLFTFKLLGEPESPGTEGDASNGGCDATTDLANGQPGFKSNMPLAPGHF
Nature of the experiment: In vitro binding affinity towards alpha-1B adrenergic receptor of hamster clone in radioligand binding assay. The format is single protein. In short, it runs like this:
as §1

Experiment [3] concerns the target T3, Alpha-1A adrenergic receptor (Rattus norvegicus, UniProt P43140).
T3 sequence (P43140 whole entry): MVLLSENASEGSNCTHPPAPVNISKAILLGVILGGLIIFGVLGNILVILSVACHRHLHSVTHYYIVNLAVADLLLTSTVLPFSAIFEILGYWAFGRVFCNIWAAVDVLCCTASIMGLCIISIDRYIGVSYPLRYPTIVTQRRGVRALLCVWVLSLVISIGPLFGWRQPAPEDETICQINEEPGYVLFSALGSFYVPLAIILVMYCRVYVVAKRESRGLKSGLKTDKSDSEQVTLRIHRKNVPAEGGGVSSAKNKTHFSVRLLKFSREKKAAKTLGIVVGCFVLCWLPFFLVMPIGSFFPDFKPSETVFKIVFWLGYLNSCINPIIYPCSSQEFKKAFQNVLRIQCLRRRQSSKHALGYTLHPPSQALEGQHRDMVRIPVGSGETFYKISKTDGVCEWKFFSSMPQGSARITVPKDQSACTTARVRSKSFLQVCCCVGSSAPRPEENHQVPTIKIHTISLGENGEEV
Put plainly: In vitro binding affinity towards alpha-1A adrenergic receptor of rat submaxillary gland in radioligand binding assay. In short, it runs like this: as §1

Experiment [4] addresses Alpha adrenergic receptor 1A and 1B (Rattus norvegicus) (UniProt P15823+P43140). Put plainly: Selectivity is ratio of pKi (binding affinity) of alpha-1B receptor to that of alpha-1A receptor. The format is protein assay.
Experiment [5] deals with Alpha adrenergic receptor 1A and 1D (Rattus norvegicus) (UniProt P23944+P43140). Put plainly: Selectivity is ratio of pKi (binding affinity) of Alpha-1D to that of alpha1A. Type of experiment: protein assay.
Experiment [6] addresses Alpha-1A adrenergic receptor (Oryctolagus cuniculus) (UniProt O02824). Put plainly: Functional agonism of the compounds to constrict tissue containing the alpha-1A adrenergic receptor in rabbit urethra; Inactive.
Experiment [7] has as its target T4, Alpha-1A adrenergic receptor (Oryctolagus cuniculus) (UniProt O02824).
T4 sequence (whole entry): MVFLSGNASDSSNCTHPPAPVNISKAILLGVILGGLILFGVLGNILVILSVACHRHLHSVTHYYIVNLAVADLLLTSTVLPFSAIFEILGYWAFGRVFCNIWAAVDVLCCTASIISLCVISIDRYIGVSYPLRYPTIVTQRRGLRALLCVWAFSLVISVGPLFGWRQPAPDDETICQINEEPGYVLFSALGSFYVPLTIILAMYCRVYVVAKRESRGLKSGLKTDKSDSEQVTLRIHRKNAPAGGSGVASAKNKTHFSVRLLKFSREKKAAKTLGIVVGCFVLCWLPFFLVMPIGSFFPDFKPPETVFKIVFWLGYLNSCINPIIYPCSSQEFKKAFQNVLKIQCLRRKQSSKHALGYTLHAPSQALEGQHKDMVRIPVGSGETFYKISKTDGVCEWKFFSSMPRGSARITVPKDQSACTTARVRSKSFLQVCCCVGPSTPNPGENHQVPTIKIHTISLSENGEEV
Put plainly: Efficacy relative to phenylephrine (PE) to constrict tissue containing the alpha-1A adrenergic receptor in rabbit urethra. The format is functional, tissue-based. In short, it runs like this:
(§2)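 α1-agonist dose–response curves in isolated tissue: rabbit urethra (α1A), rat spleen (α1B), rat aorta (α1D). Agonist potency and efficacy read from the concentration–response curves.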

The subject of experiment [8] is Canis familiaris. Nature of the experiment: Uroselectivity was determined by measuring effective dose required for 20 mmHg increase of mean arterial pressure (MAP) in vivo in dog; IA = Inactive. Type of experiment: functional, organism-based. Conditions: Canis lupus familiaris; Artery. In short, it runs like this:
(§3)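 Dog model recording intraurethral pressure (IUP) and mean arterial pressure (MAP) simultaneously. Increasing iv doses given, maximal effect of each dose taken. Doses giving a 5 mmHg rise in IUP (ED Δ5) or 20 mmHg rise in MAP (ED Δ20) were calculated, in nmol/kg ± SEM, n ≥ 4 (2 or 3 where footnoted).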

The test system of experiment [9] is Canis familiaris. Nature of the experiment: Uroselectivity was determined by measuring effective dose required for 5 mmHg increase of intraurethral pressure (IUP) in vivo in dog; IA = Inactive. Conditions: Canis lupus familiaris. Type of experiment: functional, organism-based. In short, it runs like this: as §3
The target in experiment [10] is T5, Alpha-2A adrenergic receptor (Homo sapiens, UniProt P08913).
T5 sequence (P08913 whole entry): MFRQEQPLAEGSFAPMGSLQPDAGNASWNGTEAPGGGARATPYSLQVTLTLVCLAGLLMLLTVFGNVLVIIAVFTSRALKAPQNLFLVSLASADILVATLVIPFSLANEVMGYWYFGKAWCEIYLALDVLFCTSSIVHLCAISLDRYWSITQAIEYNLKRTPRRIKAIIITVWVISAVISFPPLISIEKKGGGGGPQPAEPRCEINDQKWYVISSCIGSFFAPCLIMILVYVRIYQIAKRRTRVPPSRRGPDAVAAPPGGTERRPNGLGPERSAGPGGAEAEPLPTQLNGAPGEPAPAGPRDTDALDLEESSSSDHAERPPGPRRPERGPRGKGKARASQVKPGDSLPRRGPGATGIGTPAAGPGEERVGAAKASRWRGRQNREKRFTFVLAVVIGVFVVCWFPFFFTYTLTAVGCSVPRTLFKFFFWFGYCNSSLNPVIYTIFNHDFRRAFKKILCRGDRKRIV
Put plainly: In vitro binding affinity towards alpha-2A adrenergic receptor of human clone in radioligand binding assay.

In experiment [11] the target is T6, Alpha-1D adrenergic receptor (Rattus norvegicus) (UniProt P23944).
T6 sequence (whole entry): T1 sequence (P23944 whole entry)
Nature of the experiment: Functional agonism of the compounds to constrict tissue containing the alpha-1D adrenergic receptor in rat aorta. Type of experiment: tissue-based. In short, it runs like this: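 Agonist dose–response curves were run on isolated tissue: rabbit urethra for α1A, rat spleen for α1B, and rat aorta for α1D.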

For experiment [12], the target named is T6, Alpha-1D adrenergic receptor (Rattus norvegicus). Put plainly: Efficacy relative to phenylephrine (PE) constrict tissue containing the alpha-1D adrenergic receptor in rat aorta. The format is functional, tissue-based. In short, it runs like this:
as §2

The test system of experiment [13] is Canis familiaris. Put plainly: Uroselectivity was determined by measuring effective dose required for 20 mmHg increase of mean arterial pressure (MAP) in vivo in dog. The format is functional, Canis lupus familiaris, Artery. In short, it runs like this:
as §3

For experiment [14], the system named is Canis familiaris. Put plainly: Uroselectivity was determined by measuring effective dose required for 5 mmHg increase of intraurethral pressure (IUP) in vivo in dog. Type of experiment: functional, Canis lupus familiaris. In short, it runs like this:
as §3

The target of experiment [15] is T7, Alpha-2B adrenergic receptor (Rattus norvegicus, UniProt P19328).
T7 sequence (P19328 whole entry): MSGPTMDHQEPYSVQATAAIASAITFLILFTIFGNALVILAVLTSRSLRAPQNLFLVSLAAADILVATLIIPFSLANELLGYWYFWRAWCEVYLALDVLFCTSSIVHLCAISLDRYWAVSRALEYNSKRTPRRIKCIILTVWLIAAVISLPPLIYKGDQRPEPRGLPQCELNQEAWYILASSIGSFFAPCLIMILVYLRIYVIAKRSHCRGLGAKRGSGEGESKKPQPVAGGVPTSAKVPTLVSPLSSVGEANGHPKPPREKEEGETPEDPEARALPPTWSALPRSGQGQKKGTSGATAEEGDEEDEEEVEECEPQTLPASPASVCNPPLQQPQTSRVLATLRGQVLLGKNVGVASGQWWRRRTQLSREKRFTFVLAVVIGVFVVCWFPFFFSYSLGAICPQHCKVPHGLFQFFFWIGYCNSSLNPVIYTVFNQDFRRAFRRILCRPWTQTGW
Put plainly: In vitro binding affinity towards alpha-2B adrenergic receptor of rat neonatal lung in radioligand binding assay.

For experiment [16], the target named is T8, Alpha-1A adrenergic receptor (Bos taurus, UniProt P18130).
T8 sequence (P18130 whole entry): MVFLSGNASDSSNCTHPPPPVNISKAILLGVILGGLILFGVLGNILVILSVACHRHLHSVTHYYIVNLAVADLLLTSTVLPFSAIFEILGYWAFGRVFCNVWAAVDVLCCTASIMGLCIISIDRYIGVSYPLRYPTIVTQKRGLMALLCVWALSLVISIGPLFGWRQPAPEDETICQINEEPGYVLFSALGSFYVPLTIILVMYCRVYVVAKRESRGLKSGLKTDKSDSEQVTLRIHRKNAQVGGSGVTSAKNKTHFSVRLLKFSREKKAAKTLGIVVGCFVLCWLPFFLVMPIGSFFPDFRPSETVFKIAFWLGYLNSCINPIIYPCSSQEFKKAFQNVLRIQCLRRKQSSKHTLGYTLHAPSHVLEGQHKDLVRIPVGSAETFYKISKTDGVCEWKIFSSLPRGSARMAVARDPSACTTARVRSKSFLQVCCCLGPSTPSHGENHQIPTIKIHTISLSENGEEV
Nature of the experiment: In vitro binding affinity towards alpha-1A adrenergic receptor of bovine clone in radioligand binding assay.

For experiment [17], the species on record is Rattus norvegicus. Put plainly: Relative affinities for alpha2B and alpha1A receptors.
Experiment [18] can be described thus: Relative affinities for alpha-2a and alpha-1A receptors.

The source made the active and inactive calls. No cut-off for these calls is given here.

One may read the Ki as the dissociation constant of the complex between target and ligand, obtained from inhibition or displacement. High values mean lower affinity, low ones higher affinity.

Alpha adrenergic receptor 1A and 1B (Rattus norvegicus), sequence (P15823 whole entry, looked up, one chain of several): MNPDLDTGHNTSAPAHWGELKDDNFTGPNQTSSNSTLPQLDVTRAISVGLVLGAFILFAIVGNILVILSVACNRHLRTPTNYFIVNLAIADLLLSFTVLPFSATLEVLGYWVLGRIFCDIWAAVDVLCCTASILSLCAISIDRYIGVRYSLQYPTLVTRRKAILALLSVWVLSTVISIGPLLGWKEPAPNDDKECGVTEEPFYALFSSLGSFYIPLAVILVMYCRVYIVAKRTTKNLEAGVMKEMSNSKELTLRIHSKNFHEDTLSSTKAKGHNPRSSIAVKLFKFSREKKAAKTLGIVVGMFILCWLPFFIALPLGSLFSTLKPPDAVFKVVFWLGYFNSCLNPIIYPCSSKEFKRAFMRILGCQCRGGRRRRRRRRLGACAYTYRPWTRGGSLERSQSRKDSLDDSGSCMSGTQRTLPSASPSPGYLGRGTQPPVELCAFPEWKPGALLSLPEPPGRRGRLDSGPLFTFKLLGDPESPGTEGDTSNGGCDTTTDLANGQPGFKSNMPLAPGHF

Turning to `CCS(=O)(=O)Nc1cccc(C2CCNC2)c1` (stereo unspecified), the inhibitory constant (Ki) is 1000 nM in experiment [1], above 10000 nM in experiment [2] and 501 nM in [3]. In addition, the results for the Selectivity in [4] and in experiment [5] were above 20 and 2, respectively. In addition, the pD2 entry in experiment [6] is “inactive”.
On to `Cn1cnc(C2CCCc3c(NS(C)(=O)=O)cccc32)c1` (stereo unspecified), for which the Efficacy in experiment [7] is 40%. Moreover, the “ED delta20” value in experiment [8] was “inactive”. Besides, the “ED delta5” value in experiment [9] is “inactive”.
Take `CS(=O)(=O)Nc1cccc2c1CCC=C2c1c[nH]cn1`: the “ED delta20” value in [8] was “inactive”. Besides, the “ED delta5” value in [9] was “inactive”.
In the case of `CCS(=O)(=O)Nc1cccc2c1CCCC2CN` (stereo unspecified), the Ki is above 10000 nM in experiment [1], above 10000 nM in experiment [2] and 794 nM in experiment [3]. The Selectivity in experiment [4] and in experiment [5] was above 10 throughout. In addition, the pD2 result in experiment [6] is “inactive”.
`CS(=O)(=O)Nc1c(O)ccc2c1CCCC2C1=NCCN1` (stereo unspecified): the Ki was 33.1 nM in experiment [10], 1480 nM in experiment [1], 2950 nM in experiment [2] and 245 nM in experiment [15]. Besides, in experiment [11], the pD2 turned out to be 5.59. The Efficacy in experiment [7] turned out to be 88%; in [12], 100%. The “ED delta20” value in [13] was determined as 0.27 nM/kg. In experiment [14], the “ED delta5” value was 0.16 nM/kg.
In the case of `CCS(=O)(=O)Nc1ccc2c(c1)C(c1c[nH]cn1)CCC2` (stereo unspecified), the Ki was 22.9 nM in experiment [10]; 339 nM in experiment [1]; 1350 nM in experiment [2]; 2040 nM in experiment [16]; 22.4 nM in experiment [15]. In addition, the Selectivity in [17] was determined as 0.02; in experiment [18] it was 0.02; in experiment [4], 1; in experiment [5], 0.2.
In the case of `O=S(=O)(Nc1cccc2c1CCCC2c1c[nH]cn1)c1ccc2ccccc2c1` (stereo unspecified), the Ki was 100 nM in experiment [1], 214 nM in experiment [2] and 692 nM in experiment [16]. Also, the Selectivity in [4] amounted to 1; in experiment [5], 0.4. In addition, the pD2 entry in experiment [6] is “inactive”.
